Data reported in publication PMC9090800 (RSC Advances, 2018).
≈ marks a conversion by molar mass, not a printed value.

Columns and labels:
C. albicans (ATCC 90028) = assay: In vitro anticandidal activity, broth dilution; format: cell-based; conditions: Candida albicans, ATCC90028, 24 h, read-out: IC50 ± S.D, C. albicans
Summary of the method: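 Broth dilution followed the NCCLS protocol. Test compound in DMSO was diluted in PBS, then tested at 1000 to 7.8 μg mL−1 in SD broth with about 2.5 × 10^3 cells per mL in 96-well plates. Plates were shaken 24 h at 30 °C, 150 rpm, and read at OD580. IC50 was the concentration halving absorbance versus untreated cells, taken from a log10 concentration versus % inhibition plot. Triplicates were run on separate occasions, with fluconazole as positive control.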

[1] = system: human embryonic kidney (HEK-293) cells; assay: Cytotoxicity by MTT assay; format: cell-based; conditions: HEK-293, 100 μg mL^−1, 24 h
Summary of the method: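 HEK-293 cells grown as monolayers in DMEM with 10% FBS, penicillin and streptomycin, 37 °C, 5% CO2, at most 30 passages. Seeded at about 8 × 10^3 cells per well, 24 h before dosing. Test compound (DMSO stock diluted in PBS) given at 10–200 μg mL−1 for 24 h at 37 °C. Serum-free medium, then MTT (5 mg mL−1 in PBS), 4 h. Formazan dissolved in DMSO, A570 read. Triplicate; viability relative to untreated cells.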

Hemolytic assay = format: cell-based; conditions: human, human red blood cells (erythrocyte suspension in PBS)
Summary of the method: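 Fresh human blood was collected in EDTA and spun 10 min at 2000 rpm. Erythrocytes were washed three times in PBS and made to a 10% (v/v) suspension, then diluted 1:10. Equal volumes of cells and test compound dilution series in PBS were incubated in triplicate for 1 h at 37 °C and re-centrifuged. Supernatant A450 was expressed relative to buffer (0%) and 1% Triton X-100 (100% lysis). Fluconazole was the reference.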

C. tropicalis (ATCC 750) = assay: In vitro anticandidal activity, broth dilution; format: cell-based, Candida tropicalis; conditions: ATCC 750, 24 h, OD 580 nm
[2] = system: ergosterol content in C. albicans ATCC 90028; assay: Sterol estimation assay; format: cell-based, Candida albicans; conditions: vs untreated cells
C. albicans = assay: Growth curve studies; format: cell-based, Candida albicans
Summary of the method: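 C. albicans revived on SD agar and pre-grown 16 h at 30 °C in SD broth. About 2 × 10^3 cells per mL were inoculated into 50 mL SD medium containing test compound at 2MIC, MIC or MIC/2, then shaken at 30 °C, 160 rpm. Fluconazole at 31.25 μg mL−1 and untreated cells served as controls. OD600 was read on 1 mL aliquots every 2 h from 0 to 24 h.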

| IC50 (C. albicans (ATCC 90028)) [µg/mL] | IC50 ± S.D, C. tropicalis (C. tropicalis (ATCC 750)) [µg/mL] | SMILES | cell viability (MTT) [1] | hemolysis at 1 h, 1000 μg mL^−1 (Hemolytic assay) [%] | decrease in ergosterol content ([2]; 2MIC (500 μg mL^−1)) [%] | decrease in ergosterol content ([2]; MIC (250 μg mL^−1)) [%] | decrease in ergosterol content ([2]; MIC/2 (125 μg mL^−1)) [%] | growth of Candida cells (C. albicans; 2MIC and MIC, 24 h) | nature of inhibition (C. albicans; no significant growth after 24 h at higher concentrations) | time after which growth was observed (C. albicans; sub-MIC (MIC/2), standard C. albicans strain) [h] |
| --- | --- | --- | --- | --- | --- | --- | --- | --- | --- | --- |
| 65.6 ± 3.2 (≈ 160 µM) | 28.2 ± 2.2 (≈ 68.8 µM) | CCOC(=O)c1nc2ccccc2c(=O)n1Cc1cn(-c2cccc(Cl)c2)nn1 [Compound 5g, Ethyl 3-((1-(3-chlorophenyl)-1H-1,2,3-triazol-4-yl)methyl)-4-oxo-3,4-dihydroquinazoline-2-carboxylate] | no significant decrease in cell viability | < 20 | – | – | – | – | – | – |
| 14.6 ± 2.1 (≈ 37.5 µM) | – | CCOC(=O)c1nc2ccccc2c(=O)n1Cc1cn(-c2ccc(C)cc2)nn1 [Compound 5n, Ethyl 4-oxo-3-((1-p-tolyl-1H-1,2,3-triazol-4-yl)methyl)-3,4-dihydroquinazoline-2-carboxylate] | no significant decrease in cell viability | 41.2 | 57 | 55 | 48 | did not show any significant growth | fungicidal | 7 |
| 18.6 ± 3.4 (≈ 45.9 µM) | – | CCOC(=O)c1nc2ccccc2c(=O)n1Cc1cn(-c2ccccc2OC)nn1 [Compound 5e, Ethyl 3-((1-(2-methoxyphenyl)-1H-1,2,3-triazol-4-yl)methyl)-4-oxo-3,4-dihydroquinazoline-2-carboxylate] | no significant decrease in cell viability | < 20 | – | – | – | – | – | – |
